Assay results: ChEMBL document CHEMBL1138404, “Bisindole alkaloids of the topsentin and hamacanthin classes from a marine sponge Spongosorites sp” (J Nat Prod, 2007)
≈ marks a conversion by molar mass, not a printed value.

Key:
[1] = Cytotoxicity against human XF498 cell line; assay type: cell-based; conditions: XF498 cells, read-out: ED50 (the source's name)
Pseudomonas aeruginosa [2] = experiment: Antibacterial activity against […] Pseudomonas aeruginosa 1592E; assay type: functional
Method in brief: (§1)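 Agar dilution MIC: Mueller Hinton agar plates containing 17 serial dilutions of sample (final 25 to 0.002 μg/mL), meropenem and imipenem as standards. Strains grown 18 h at 37 °C in Fleisch extract broth (10% horse serum for some strains), spotted onto plates by automatic inoculator; MIC read after 18 h incubation.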

Pseudomonas aeruginosa [3] = experiment: Antibacterial activity against […] Pseudomonas aeruginosa 1771M; assay type: functional; method in brief: as §1
Klebsiella aerogenes = experiment: Antibacterial activity against […] Klebsiella aerogenes 1522E; assay type: functional; method in brief: as §1
Escherichia coli [4] = experiment: Antibacterial activity against […] Escherichia coli DC0; assay type: functional; method in brief: as §1
[5] = Cytotoxicity against human HCT15 cell line; assay type: cell-based; conditions: HCT-15 cells, read-out: ED50 (the source's name)
Klebsiella oxytoca = experiment: Antibacterial activity against […] Klebsiella oxytoca 1082E; assay type: functional; method in brief: as §1
Pseudomonas aeruginosa [6] = experiment: Antibacterial activity against […] Pseudomonas aeruginosa 9027; assay type: functional; method in brief: as §1
Staphylococcus aureus [7] = experiment: Antibacterial activity against methicillin-resistant Staphylococcus aureus 285; assay type: functional; method in brief: as §1
Salmonella typhimurium = experiment: Antibacterial activity against […] Salmonella Typhimurium; assay type: functional, Salmonella enterica subsp. enterica serovar Typhimurium; conditions: Salmonella enterica; method in brief: as §1
Escherichia coli [8] = experiment: Antibacterial activity against […] Escherichia coli 078; assay type: functional; method in brief: as §1
Streptococcus pyogenes [9] = experiment: Antibacterial activity against methicillin-resistant Streptococcus pyogenes 77A; assay type: functional; method in brief: as §1
Enterococcus faecium = experiment: Antibacterial activity against […] Streptococcus faecium MD8b; assay type: functional; method in brief: as §1
Staphylococcus aureus [10] = experiment: Antibacterial activity against methicillin-resistant Staphylococcus aureus SG511; assay type: functional; method in brief: as §1
Escherichia coli [11] = experiment: Antibacterial activity against […] Escherichia coli 1507E; assay type: functional; method in brief: as §1
Escherichia coli [12] = experiment: Antibacterial activity against […] Escherichia coli TEM; assay type: functional; method in brief: as §1
Staphylococcus aureus [13] = experiment: Antibacterial activity against methicillin-resistant Staphylococcus aureus 503; assay type: functional; method in brief: as §1
[14] = Cytotoxicity against human SK-OV-3 cell line; assay type: cell-based; conditions: SK-OV-3 cells, read-out: ED50 (the source's name)
Enterobacter cloacae [15] = experiment: Antibacterial activity against […] Enterobacter cloacae 1321E; assay type: functional; method in brief: as §1
[16] = Cytotoxicity against human A549 cell line; assay type: cell-based; conditions: A549 cells, read-out: ED50 (the source's name)
Enterobacter cloacae [17] = experiment: Antibacterial activity against […] Enterobacter cloacae P99; assay type: functional; method in brief: as §1
[18] = Cytotoxicity against human SK-MEL-2 cell line; assay type: cell-based; conditions: SK-MEL-2 cells, read-out: ED50 (the source's name)
Escherichia coli [19] = experiment: Antibacterial activity against […] Escherichia coli DC2; assay type: functional; method in brief: as §1
Pseudomonas aeruginosa [20] = experiment: Antibacterial activity against […] Pseudomonas aeruginosa 1771; assay type: functional; method in brief: as §1
Streptococcus pyogenes [21] = experiment: Antibacterial activity against methicillin-resistant Streptococcus pyogenes 308A; assay type: functional; method in brief: as §1

O=C1NC[C@@H](c2c[nH]c3cc(Br)ccc23)N=C1c1c[nH]c2ccccc12 [(R)-6'-DEBROMOHAMACANTHIN B] showed a CC50 [1] of 8.3 µg/mL (≈ 20.4 µM), an MIC (Pseudomonas aeruginosa [2]) of over 25 µg/mL and an MIC (Pseudomonas aeruginosa [3]) of 25 µg/mL (≈ 61.4 µM). It also gave an MIC (Klebsiella aerogenes) of over 25 µg/mL, an MIC (Escherichia coli [4]) of over 25 µg/mL and a CC50 [5] of 4.2 µg/mL (≈ 10.3 µM). The MIC (Klebsiella oxytoca) was 25 µg/mL (≈ 61.4 µM), the MIC (Pseudomonas aeruginosa [6]) was over 25 µg/mL and the MIC (Staphylococcus aureus [7]) was 12.5 µg/mL (≈ 30.7 µM). The MIC (Salmonella typhimurium) was over 25 µg/mL, the MIC (Escherichia coli [8]) was over 25 µg/mL and the MIC (Streptococcus pyogenes [9]) was 12.5 µg/mL (≈ 30.7 µM). The MIC (Enterococcus faecium) was over 25 µg/mL, the MIC (Staphylococcus aureus [10]) was 12.5 µg/mL (≈ 30.7 µM) and the MIC (Escherichia coli [11]) was over 25 µg/mL. It also gave an MIC (Escherichia coli [12]) of over 25 µg/mL, an MIC (Staphylococcus aureus [13]) of 12.5 µg/mL (≈ 30.7 µM) and a CC50 [14] of 8.5 µg/mL (≈ 20.9 µM). For the same compound, the MIC (Enterobacter cloacae [15]) was over 25 µg/mL, the CC50 [16] was 3.71 µg/mL (≈ 9.11 µM) and the MIC (Enterobacter cloacae [17]) was over 25 µg/mL. The CC50 [18] was 7.6 µg/mL (≈ 18.7 µM), the MIC (Escherichia coli [19]) was 25 µg/mL (≈ 61.4 µM) and the MIC (Pseudomonas aeruginosa [20]) was 25 µg/mL (≈ 61.4 µM). For the same compound, the MIC (Streptococcus pyogenes [21]) was 6.3 µg/mL (≈ 15.5 µM).

Work on COc1cccc2c1C(=O)c1c(O)c3c(c(O)c1C2=O)C[C@@](O)(C(=O)CO)C[C@@H]3O[C@H]1C[C@H](N)[C@H](O)[C@H](C)O1 [DOXORUBICIN] yielded a CC50 [1] of 0.01 µg/mL (≈ 0.0184 µM), a CC50 [5] of 0.02 µg/mL (≈ 0.0368 µM) and a CC50 [14] of 0.03 µg/mL (≈ 0.0552 µM). It also gave a CC50 [16] of 0.01 µg/mL (≈ 0.0184 µM) and a CC50 [18] of 0.01 µg/mL (≈ 0.0184 µM).

Work on O=C1N[C@@H](c2c[nH]c3cc(Br)ccc23)CN=C1c1c[nH]c2cc(Br)ccc12 [HAMACANTHIN A] yielded a CC50 [1] of 5.6 µg/mL (≈ 11.5 µM), a CC50 [5] of 4.66 µg/mL (≈ 9.59 µM) and a CC50 [14] of 5.24 µg/mL (≈ 10.8 µM). The CC50 [16] was 4.49 µg/mL (≈ 9.24 µM) and the CC50 [18] was 5.44 µg/mL (≈ 11.2 µM).

For O=C1NC[C@H](c2c[nH]c3cc(Br)ccc23)N=C1c1c[nH]c2cc(Br)ccc12 [HAMACANTHIN B], the CC50 [1] was 2.93 µg/mL (≈ 6.03 µM), the CC50 [5] was 1.52 µg/mL (≈ 3.13 µM) and the CC50 [14] was 2.61 µg/mL (≈ 5.37 µM). For the same compound, the CC50 [16] was 2.14 µg/mL (≈ 4.4 µM) and the CC50 [18] was 1.59 µg/mL (≈ 3.27 µM).

With C[C@@H](O)[C@H]1C(=O)N2C(C(=O)O)=C(S[C@@H]3CN[C@H](C(=O)N(C)C)C3)[C@H](C)[C@H]12 [MEROPENEM] the MIC (Pseudomonas aeruginosa [2]) was 0.098 µg/mL (≈ 0.256 µM), the MIC (Pseudomonas aeruginosa [3]) was 0.049 µg/mL (≈ 0.128 µM) and the MIC (Klebsiella oxytoca) was 0.049 µg/mL (≈ 0.128 µM). It also gave an MIC (Staphylococcus aureus [7]) of 0.098 µg/mL (≈ 0.256 µM), an MIC (Streptococcus pyogenes [9]) of 0.004 µg/mL (≈ 0.0104 µM) and an MIC (Staphylococcus aureus [10]) of 0.049 µg/mL (≈ 0.128 µM). For the same compound, the MIC (Staphylococcus aureus [13]) was 0.049 µg/mL (≈ 0.128 µM), the MIC (Escherichia coli [19]) was 0.013 µg/mL (≈ 0.0339 µM) and the MIC (Pseudomonas aeruginosa [20]) was 0.391 µg/mL (≈ 1.02 µM). For the same compound, the MIC (Streptococcus pyogenes [21]) was 0.004 µg/mL (≈ 0.0104 µM).

O=C(C1=NC(c2c[nH]c3cc(Br)ccc23)CN1)c1c[nH]c2ccccc12 (stereo not given) [SPONGOTINE A] gave a CC50 [1] of 7.22 µg/mL (≈ 17.7 µM), a CC50 [5] of 9.8 µg/mL (≈ 24.1 µM) and a CC50 [14] of 3.71 µg/mL (≈ 9.11 µM). It also gave a CC50 [16] of 6.82 µg/mL (≈ 16.7 µM) and a CC50 [18] of 5.04 µg/mL (≈ 12.4 µM).

For O=C(C1=NC(c2c[nH]c3ccccc23)CN1)c1c[nH]c2cc(Br)ccc12 (stereo not given) [SPONGOTINE B], the CC50 [1] was over 30 µg/mL, the MIC (Pseudomonas aeruginosa [2]) was over 25 µg/mL and the MIC (Pseudomonas aeruginosa [3]) was 25 µg/mL (≈ 61.4 µM). It also gave an MIC (Klebsiella aerogenes) of over 25 µg/mL, an MIC (Escherichia coli [4]) of over 25 µg/mL and a CC50 [5] of over 30 µg/mL. For the same compound, the MIC (Klebsiella oxytoca) was 25 µg/mL (≈ 61.4 µM), the MIC (Pseudomonas aeruginosa [6]) was over 25 µg/mL and the MIC (Staphylococcus aureus [7]) was 25 µg/mL (≈ 61.4 µM). The MIC (Salmonella typhimurium) was over 25 µg/mL, the MIC (Escherichia coli [8]) was over 25 µg/mL and the MIC (Streptococcus pyogenes [9]) was 25 µg/mL (≈ 61.4 µM). For the same compound, the MIC (Enterococcus faecium) was over 25 µg/mL, the MIC (Staphylococcus aureus [10]) was 25 µg/mL (≈ 61.4 µM) and the MIC (Escherichia coli [11]) was over 25 µg/mL. The MIC (Escherichia coli [12]) was over 25 µg/mL, the MIC (Staphylococcus aureus [13]) was 25 µg/mL (≈ 61.4 µM) and the CC50 [14] was over 30 µg/mL. For the same compound, the MIC (Enterobacter cloacae [15]) was over 25 µg/mL, the CC50 [16] was over 30 µg/mL and the MIC (Enterobacter cloacae [17]) was over 25 µg/mL. For the same compound, the CC50 [18] was over 30 µg/mL, the MIC (Escherichia coli [19]) was 25 µg/mL (≈ 61.4 µM) and the MIC (Pseudomonas aeruginosa [20]) was over 25 µg/mL. For the same compound, the MIC (Streptococcus pyogenes [21]) was 25 µg/mL (≈ 61.4 µM).

O=C(C1=NC(c2c[nH]c3cc(Br)ccc23)CN1)c1c[nH]c2cc(Br)ccc12 (stereo not given) [SPONGOTINE C] showed a CC50 [1] of 5.16 µg/mL (≈ 10.6 µM), a CC50 [5] of 4.88 µg/mL (≈ 10 µM) and a CC50 [14] of 4.81 µg/mL (≈ 9.89 µM). It also gave a CC50 [16] of 5.22 µg/mL (≈ 10.7 µM) and a CC50 [18] of 4.82 µg/mL (≈ 9.91 µM).
